Measured values published in PMC3755765 (ChemMedChem, 2013).
In brackets after ≈: the same amount, converted by molar mass. Several values for one entry are separate records, joined by “and”; a condition that tells them apart may be missing. Equal entries are not always repeated. Entries after “also recorded” stand apart in the source; their conditions may differ. Where two headings read alike, the source gives them in different places.

Key:
T. gondii tachyzoites = test: Parasite tissue culture assay: inhibition of T. gondii tachyzoites in HFF; assay type: cell-based, Toxoplasma gondii; conditions: for Activity in the parasite-based assay: T. gondii tachyzoites; for IC50 / MIC50: Toxoplasma gondii
TgENR = molecular target: T1, TgENR (Toxoplasma gondii, UniProt Q6UCJ9); test: TgENR enzyme assay; assay type: biochemical; conditions: for Activity in the enzyme-based assay: purified TgENR; for inhibition at 1 µM: read-out: Cpd. conc. [1 μM]/% Inh.: percentage of inhibition of TgENR
T1 sequence (Q6UCJ9 28-417): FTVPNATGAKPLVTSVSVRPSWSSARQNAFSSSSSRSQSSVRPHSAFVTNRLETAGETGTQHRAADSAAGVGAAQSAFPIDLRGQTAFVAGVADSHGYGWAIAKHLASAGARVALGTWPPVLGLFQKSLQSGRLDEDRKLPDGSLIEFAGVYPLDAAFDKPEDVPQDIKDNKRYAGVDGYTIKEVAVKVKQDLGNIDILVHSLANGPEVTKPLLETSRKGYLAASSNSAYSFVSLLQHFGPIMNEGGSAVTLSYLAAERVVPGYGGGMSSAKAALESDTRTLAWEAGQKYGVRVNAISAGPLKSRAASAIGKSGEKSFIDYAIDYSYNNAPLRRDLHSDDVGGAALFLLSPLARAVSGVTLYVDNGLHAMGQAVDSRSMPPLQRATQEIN

[1] = system: P. falciparum strain D6 (CDC/Sierra Leone); test: Malaria SYBR Green I-based fluorescence assay, strain D6; assay type: cell-based; conditions: Plasmodium falciparum, D6, 72 h, read-out: SYBR Green D6 IC50
Outline: (§1)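 Late-ring or early-trophozoite parasites at 0.3% starting parasitemia and 2% hematocrit were added to plates predosed with quadruplicate 12-point two-fold dilutions in DMSO (final […]), with mefloquine as reference. Plates were incubated 72 h at 37°C under 5% CO2/5% O2/90% N2, lysed with Tris/EDTA/Triton X/saponin buffer with SYBR Green I (final 10x), kept dark 24 h at RT, and read as RFU. A chloroquine batch control at 2000 ng/ml validated each run.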

[2] = system: P. falciparum strain TM91C235 (WRAIR, Thailand, chloroquine resistant); test: Malaria SYBR Green I-based fluorescence assay, strain TM91C235; assay type: cell-based; conditions: Plasmodium falciparum, 72 h, read-out: SYBR Green C235 IC50
Outline: as §1

[3] = system: Human Foreskin Fibroblasts (HFF); test: Toxicity for host cells; conditions: for Parasite tissue culture assay HFF (HFF toxicity): human foreskin fibroblasts, highest concentration tested 10 μM
T. gondii = T. gondii mouse infection model; assay type: in vivo; conditions: mice; for Effect on parasite burden compared to triclosan (Xenogen camera images): 10mg/ml; for Effect on parasite growth in vivo: 50mg/kg (results not shown)
Toxicity in mice = assay type: in vivo
in vitro = conditions: human, Caco-2
Caco-2 = test: Experimental Caco-2 permeability; conditions: experimental, Contract Research Organization
[4] = Intrinsic clearance in human cryopreserved hepatocytes; assay type: in vitro ADME; conditions: human
[5] = system: human cryopreserved hepatocytes; test: as above; assay type: in vitro ADME
[6] = Intrinsic clearance in human liver microsomes; assay type: in vitro ADME
[7] = Experimental Caco-2 permeability; conditions: human, Caco-2
[8] = 72 h, read-out: Parasite tissue culture assay MIC50
[9] = 75 mg/kg, day 5 after infection, 75 mg/kg

| Compound | inhibition at 1 µM (TgENR) [%] | IC50 [1] | IC50 [2] | Parasite tissue culture assay HFF (HFF toxicity) [3] [µM] | MIC50 (T. gondii tachyzoites; [8]) [µM] | also measured |
| --- | --- | --- | --- | --- | --- | --- |
| CCC(=O)c1ccc(Oc2ccc(Cl)cc2Cl)c(O)c1 [Compound 43a, 1-[4-(2,4-Dichlorophenoxy)-3-hydroxyphenyl]propan-1-one] | 85 | 2.75 µM and 0.857 µg/mL | > 2 µg/mL | >10 |  | Activity in the parasite-based assay (T. gondii tachyzoites): ineffective; IC50 (T. gondii tachyzoites; [8]): > 10000 nM; Activity in the enzyme-based assay (TgENR): only weak activity; also recorded: only weak inhibition |
| CCCCN(CCCC)C(=O)c1ccc(Oc2ccc(Cl)cc2Cl)c(O)c1 [Compound 30b, 4-(2,4-Dichlorophenoxy)-3-hydroxy-N,N-dibutylbenzamide] | 44 | 400 nM and 0.166 µg/mL | 600 nM and 0.247 µg/mL | >10 | > 10 |  |
| Cc1cc(CC(=O)NCc2ccc(Oc3ccc(Cl)cc3O)c(Cl)c2)on1 [Compound 37c, N-[3-Chloro-4-(4-chloro-2-hydroxyphenoxy)benzyl]-2-(3-methyl-1,2-oxazol-5-yl)acetamide] | 96 |  |  |  | > 10 | Effect on parasite burden in vivo (T. gondii; 10 mg/kg): neither of those analogs reduced the parasite burden; also recorded: no effect; Effect on parasite burden compared to triclosan (Xenogen camera images) (T. gondii): reduced effect; Effect on parasite growth in vivo (T. gondii): not evident; Effect on parasite burden in vivo (T. gondii; [9]): protected the mice by decreasing parasite burden; also recorded: effective in reducing parasite burden; Toxicity in mice relative to triclosan (fold less toxic) (Toxicity in mice): 10 fold |
| CC(C)NCC(O)COc1cccc2ccccc12 (stereo not drawn) [propranolol] |  |  |  |  |  | Papp (in vitro): 51.1 ×10⁻⁶ cm/s |
| Oc1cc(CNC2CCCCC2)ccc1Oc1ccc(Cl)cc1Cl [Compound 39b, 5-[(Cyclohexylamino)methyl]-2-(2,4-dichlorophenoxy)phenol] | 34 | 30 nM and 0.0119 µg/mL | 80 nM and 0.0276 µg/mL | >10 | 4 (≈ 1.47 µg/mL) | Activity in the parasite-based assay (T. gondii tachyzoites): activity comparable to or better than that of triclosan; Activity in the enzyme-based assay (TgENR): completely inactive |
| Oc1cc(Cl)ccc1Oc1ccc(Cl)cc1Cl [Triclosan, triclosan, reference compound] | 97 |  |  | > 10 | 3 (≈ 0.869 µg/mL) | IC50 (T. gondii tachyzoites; [8]): 250 nM; Effect on parasite burden in vivo (T. gondii; 10 mg/kg): effective; also recorded: demonstrated efficacy |
| Oc1cc(Cn2ccnn2)ccc1Oc1ccc(Cl)cc1Cl [Compound 9c, 2-(2,4-Dichlorophenoxy)-5-(1H-1,2,3-triazol-1-ylmethyl)phenol] | 93 | 4.71 µM and 1.58 µg/mL | > 2 µg/mL | >10 | 10 (≈ 3.36 µg/mL) | IC50 (TgENR): 130 nM |
| O=C(c1ccccc1)c1ccc(Oc2ccc(Cl)cc2Cl)c(O)c1 [Compound 43b, [4-(2,4-Dichlorophenoxy)-3-hydroxyphenyl](phenyl)methanone] | 78 | > 2 µg/mL | > 2 µg/mL | >10 | > 10 | Activity in the parasite-based assay (T. gondii tachyzoites): ineffective; IC50 (TgENR): 750 nM; Activity in the enzyme-based assay (TgENR): only weak activity; also recorded: only weak inhibition |
| CCCCCCNC(=O)c1ccc(Oc2ccc(Cl)cc2Cl)c(O)c1 [Compound 30d, 4-(2,4-Dichlorophenoxy)-N-hexyl-3-hydroxybenzamide] | 30 | > 2 µg/mL | > 2 µg/mL | >10 | > 10 |  |
| O=C(Nc1ccccc1)c1ccc(Oc2ccc(Cl)cc2Cl)c(O)c1 [Compound 30a, 4-(2,4-Dichlorophenoxy)-3-hydroxy-N-phenylbenzamide] | 7 | > 2 µg/mL | > 2 µg/mL | >10 | > 10 |  |
| COc1cc2c(c(OC)c1OC)-c1ccc(OC)c(=O)cc1[C@@H](NC(C)=O)CC2 [colchicines, reference compound] |  |  |  |  |  | Caco-2 permeability (Caco-2): 0.1 ×10⁻⁶ cm/s |
| Oc1cc(Cl)ccc1Oc1ccc(Cn2ccnn2)cc1Cl [Compound 16c, 5-Chloro-2-[2-chloro-4-[(1H-1,2,3-triazol-1-yl)methyl]phenoxy]phenol] | 91 |  |  | >10 | 0.25 (≈ 0.084 µg/mL) | IC50 (T. gondii tachyzoites; read-out: IC50 (MIC50) against Toxoplasma gondii tachyzoites): 250 nM; Effect on parasite burden in vivo (T. gondii; 10 mg/kg): neither of those analogs reduced the parasite burden; also recorded: no effect; Effect on parasite burden compared to triclosan (Xenogen camera images) (T. gondii): reduced effect; Effect on parasite growth in vivo (T. gondii): not evident; Effect on parasite burden in vivo (T. gondii; [9]): protected the mice by decreasing parasite burden; also recorded: effective in reducing parasite burden; half-life [4]: 29 min; Compound left unmetabolized ([5]; after 60 min): 20%; Compound remained intact ([5]; after 120 min): 5%; half-life [6]: > 60 min; Toxicity in mice relative to triclosan (fold less toxic) (Toxicity in mice): 10 fold; Papp [7]: 26.3 ×10⁻⁶ cm/s; Toxicity to the host cells [3]: without apparent toxicity to the host cells |
